Here are results for eight molecules from ChEMBL document CHEMBL3739254, “Synthesis of apoptotic chalcone analogues in HepG2 human hepatocellular carcinoma cells” (Bioorg Med Chem Lett, 2015).

Structures are written as SMILES. Calls of active or inactive are those of the source. The calls are words filed in the database; no cut-off is given here. Where only a bound is given, the exact number is not on record here.

In assay [1] the test system is HepG2. Description: Cytotoxicity against human HepG2 cells assessed as cell viability at 5 to 100 uM after 24 hrs by MTT assay relative to control. Type of assay: functional, cell-based. Put shortly: (§1)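 HepG2 cells kept in DMEM with 10% FBS and penicillin/streptomycin at 37 °C under 5% CO2. Cells were exposed for 24 h to chalcone analogues at various concentrations, up to 100 µM, and viability was then read by MTT assay.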
In general terms: Tetrazolium dyes change colour on reduction, which living cells bring about.

In assay [2] the test system is HepG2. Description: Cytotoxicity against human HepG2 cells assessed as cell viability after 24 hrs by MTT assay. Type of assay: functional, cell-based. The conditions noted are these: HepG2, 24 h. An outline of the steps:
as §1

Assay [3] has as its system HepG2. Description: Induction of apoptosis in human HepG2 cells assessed as early apoptotic cells at 50 uM by annexin V-FITC/propidium iodide staining-based flow cytometric analysis (reference value: 1.9 +/- 0.5%). Type of assay: functional. On the technique in general: Flow cytometry measures light scatter and fluorescence of single cells or particles in a stream.
For a further assay, the system named is LLC-PK1. Description: Cytotoxicity against porcine LLC-PK1 cells assessed as cell viability after 24 hrs by MTT assay. Type of assay: cell-based. To be noted: Sus scrofa, LLC-PK1, 24 h.
Assay [4] has as its system HepG2. Put plainly: Cytotoxicity against human HepG2 cells assessed as cell viability at 100 uM after 24 hrs by MTT assay. To be noted: HepG2, 24 h, read-out: GI. Type of assay: functional. An outline of the steps:
as §1

Assay [5] relates to HepG2. Description: Induction of apoptosis in human HepG2 cells assessed as cleavage of caspase-8 at 25 to 50 uM after 24 hrs by Western blot analysis. Type of assay: functional, cell-based. An outline of the steps:
(§2)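 HepG2 cells were grown in 60 mm dishes and treated at 25 and 50 µM for 24 h. Whole-cell extracts were made in RIPA buffer with 1× protease inhibitor cocktail and 1 mM PMSF. Lysates (20 µg) were run on SDS–PAGE and transferred to PVDF. Blots were probed with epitope-specific antibodies against GAPDH and the target proteins and detected by ECL.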
For orientation: A western blot detects proteins with antibodies after separation by electrophoresis.

Assay [6] has as its system HepG2. Description: Induction of apoptosis in human HepG2 cells assessed as early apoptotic cells at 25 uM by annexin V-FITC/propidium iodide staining-based flow cytometric analysis (reference value: 1.9 +/- 0.5%). Type of assay: functional.
Assay [7] has as its system HepG2. Put plainly: Induction of apoptosis in human HepG2 cells assessed as cleavage of caspase-9 at 25 to 50 uM after 24 hrs by Western blot analysis. Type of assay: functional, cell-based. Put shortly: as §2
In assay [8] the test system is HepG2. Put plainly: Induction of apoptosis in human HepG2 cells assessed as increase in Bax/Bcl2 ratio at 25 to 50 uM after 24 hrs by Western blot analysis. Type of assay: functional, cell-based. Put shortly:
as §2

The subject of assay [9] is HepG2. Description: Induction of apoptosis in human HepG2 cells assessed as cleavage of PARP at 25 to 50 uM after 24 hrs by Western blot analysis. Type of assay: functional, cell-based. Put shortly: as §2
In assay [10] the test system is HepG2. Put plainly: Induction of apoptosis in human HepG2 cells assessed as cell shrinking at 25 to 50 uM by phase contrast microscopic analysis. Type of assay: functional, cell-based.
Assay [11] deals with HepG2. Description: Cytotoxicity against human HepG2 cells assessed as cell viability at 50 uM after 24 hrs by MTT assay. Type of assay: functional. The conditions noted are these: HepG2, 24 h, read-out: GI. Put shortly: as §1
Assay [12] deals with HepG2. Put plainly: Induction of apoptosis in human HepG2 cells assessed as progressive condensation at 25 to 50 uM by phase contrast microscopic analysis. Type of assay: functional, cell-based.
Assay [13] has as its system HepG2. Description: Induction of apoptosis in human HepG2 cells assessed as karyorrhexis at 25 to 50 uM by phase contrast microscopic analysis. Type of assay: functional, cell-based.
The subject of assay [14] is HepG2. Description: Cytotoxicity against human HepG2 cells assessed as cell viability at 5 to 100 uM after 24 hrs by MTT assay. Type of assay: functional. Put shortly: as §1
The test system of assay [15] is HepG2. Description: Induction of apoptosis in human HepG2 cells assessed as cleavage of caspase-3 at 25 to 50 uM after 24 hrs by Western blot analysis. Type of assay: functional, cell-based. An outline of the steps: as §2

On to `COc1ccc(C(=O)/C=C/c2ccc(-c3ccccc3)cc2)cc1OC`, for which the “growth inhibition (GI)” value in the assay on HepG2 [1] was “inactive”.
Still for that read-out and setting: in the case of `O=C(/C=C/c1ccc(-c2ccccc2)cc1)c1ccc(Cl)cc1` it was “inactive”; in that of `CCn1c2ccccc2c2cc(/C=C/C(=O)c3ccc(OC)c(OC)c3)ccc21`, “inactive”; in that of `O=C(/C=C/c1ccc2ccccc2c1)c1ccc(Br)cc1`, “inactive”.
For `COc1cccc(C(=O)/C=C/c2cc(OC)c(Br)c(OC)c2)c1`, the half-maximal inhibitory concentration (IC50) (in general, the concentration at which inhibition is half-maximal) in the assay on HepG2 [2] amounted to 26 µM; with LLC-PK1, 83 µM. Moreover, the Activity is 31.2% in the assay on HepG2 [3] and 8.5% in the assay on HepG2 [6]. The inhibition of growth at 100 µM in the assay on HepG2 [4] turned out to be 98%. For the same molecule, the outcome in the assay on HepG2 [5], with HepG2 [8], in the assay with HepG2 [9], in the assay on HepG2 [10], in the assay on HepG2 [12] and with HepG2 [13] was Active. For the same molecule, in the assay with HepG2 [15], the result was Active. The outcome in the assay with HepG2 [7] was inactive. In addition, the inhibition of growth at 50 µM in the assay with HepG2 [11] was at most 91%. Also, the “growth inhibition (GI)” value with HepG2 [14] is over 50%.
On to `CCn1c2ccccc2c2cc(/C=C/C(=O)c3ccc(Cl)cc3)ccc21`, for which the “growth inhibition (GI)” value with HepG2 [1] is “inactive”.
As for `COc1cc(/C=C/C(=O)c2ccc(Br)cc2)cc(OC)c1Br`, in the assay with HepG2 [14], the “growth inhibition (GI)” value is over 50%.
Take `O=C(/C=C/c1ccc2ccccc2c1)c1ccc(Cl)cc1`: in the assay on HepG2 [1], the “growth inhibition (GI)” value is “inactive”.
